Key:
HT-29 [1] = assay: Induction of apoptosis in human HT29 cells at 25 uM after 24 hrs by FACS; assay type: functional
Outline: (§1)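 2 × 10^5 cells plated in 60 mm dishes and incubated 24 h, then treated for 24 h with compound in DMSO. Cells harvested, washed in PBS and fixed overnight in ice-cold ethanol at −20 °C. Pellets held 30 min at 37 °C in 0.5% Triton X-100/PBS with 0.5 μg/mL RNase. Propidium iodide (50 μg/mL) added, 30 min on ice. Sub-G1 fraction read by FACScan flow cytometry. n=3, mean ± SE.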

COLO 205 [2] = assay: Induction of apoptosis in human COLO205 cells at 50 uM after 24 hrs by FACS; assay type: functional; outline: as §1
AGS [3] = assay: Induction of apoptosis in human AGS cells at 50 uM after 24 hrs by FACS; assay type: functional; outline: as §1
HL-60 [4] = assay: Induction of apoptosis in human HL60 cells at 50 uM after 24 hrs by FACS; assay type: functional; outline: as §1
HL-60 [5] = assay: Induction of apoptosis in human HL60 cells at 100 uM after 24 hrs by FACS; assay type: functional; outline: as §1
AGS [6] = assay: Cytotoxicity against human AGS cells after 24 hrs by trypan blue exclusion assay; assay type: functional, cell-based
Outline: (§2)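 Cells grown at 37 °C, 5% CO2; RPMI for COLO 205, HT-29 and HL-60, DMEM/F12 for AGS, each with 10% heat-inactivated FBS, penicillin/streptomycin and 2 mM L-glutamine. Compounds in DMSO (vehicle control 0.01% DMSO) tested at 5–100 μM for 24 h. Cells diluted 1:1 with 0.5% trypan blue. Unstained cells counted by hemocytometer and expressed as % viable. Three samples per group, mean ± SE.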

HL-60 [7] = assay: Induction of apoptosis in human HL60 cells at 10 uM after 24 hrs by FACS; assay type: functional; outline: as §1
HL-60 [8] = assay: Induction of apoptosis in human HL60 cells at 25 uM after 24 hrs by FACS; assay type: functional; outline: as §1
AGS [9] = assay: Induction of apoptosis in human AGS cells at 100 uM after 24 hrs by FACS; assay type: functional; outline: as §1
COLO 205 [10] = assay: Cytotoxicity against human COLO205 cells after 24 hrs by trypan blue exclusion assay; assay type: functional, cell-based; details: COLO 205, 24 h; outline: as §2
HT-29 [11] = assay: Induction of apoptosis in human HT29 cells at 100 uM after 24 hrs by FACS; assay type: functional; outline: as §1
COLO 205 [12] = assay: Induction of apoptosis in human COLO205 cells at 5 uM after 24 hrs by FACS; assay type: functional; outline: as §1
COLO 205 [13] = assay: Induction of apoptosis in human COLO205 cells at 100 uM after 24 hrs by FACS; assay type: functional; outline: as §1
HT-29 [14] = assay: Induction of apoptosis in human HT29 cells at 10 uM after 24 hrs by FACS; assay type: functional; outline: as §1
HT-29 [15] = assay: Induction of apoptosis in human HT29 cells at 5 uM after 24 hrs by FACS; assay type: functional; outline: as §1
COLO 205 [16] = assay: Induction of apoptosis in human COLO205 cells at 10 uM after 24 hrs by FACS; assay type: functional; outline: as §1
HT-29 [17] = assay: Cytotoxicity against human HT29 cells after 24 hrs by trypan blue exclusion assay; assay type: functional, cell-based; details: HT-29, 24 h; outline: as §2
HL-60 [18] = assay: Induction of apoptosis in human HL60 cells at 5 uM after 24 hrs by FACS; assay type: functional; outline: as §1
HT-29 [19] = assay: Induction of apoptosis in human HT29 cells at 50 uM after 24 hrs by FACS; assay type: functional; outline: as §1
AGS [20] = assay: Induction of apoptosis in human AGS cells at 10 uM after 24 hrs by FACS; assay type: functional; outline: as §1
AGS [21] = assay: Induction of apoptosis in human AGS cells at 25 uM after 24 hrs by FACS; assay type: functional; outline: as §1
COLO 205 [22] = assay: Induction of apoptosis in human COLO205 cells at 25 uM after 24 hrs by FACS; assay type: functional; outline: as §1
AGS [23] = assay: Induction of apoptosis in human AGS cells at 5 uM after 24 hrs by FACS; assay type: functional; outline: as §1
HL-60 [24] = assay: Cytotoxicity against human HL60 cells after 24 hrs by trypan blue exclusion assay; assay type: functional, cell-based; details: HL-60, 24 h; outline: as §2

| Compound | Activity (HT-29 [1]) [%] | Activity (COLO 205 [2]) [%] | Activity (AGS [3]) [%] | Activity (HL-60 [4]) [%] | Activity (HL-60 [5]) [%] | IC50 (AGS [6]) [µM] | Activity (HL-60 [7]) [%] | Activity (HL-60 [8]) [%] | Activity (AGS [9]) [%] | IC50 (COLO 205 [10]) [µM] | Activity (HT-29 [11]) [%] | Activity (COLO 205 [12]) [%] | Activity (COLO 205 [13]) [%] | Activity (HT-29 [14]) [%] | Activity (HT-29 [15]) [%] | Activity (COLO 205 [16]) [%] | IC50 (HT-29 [17]) [µM] | Activity (HL-60 [18]) [%] | Activity (HT-29 [19]) [%] | Activity (AGS [20]) [%] | other results |
| --- | --- | --- | --- | --- | --- | --- | --- | --- | --- | --- | --- | --- | --- | --- | --- | --- | --- | --- | --- | --- | --- |
| C=C1C(=O)O[C@@H]2CC(C)=C([C@@H](C)CCCOC(C)=O)[C@H](O)[C@H]12 | 11.68 | 16.59 | 14.84 | 5.69 | 22.19 | > 100 | 7.26 | 4.37 | 18.85 | > 100 | 14.87 | 13.44 | 35.79 | 6.81 | 5.36 | 11.32 | 96 | 4.05 | 9.26 | 17.28 | Activity (AGS [21]): 14.666%; Activity (COLO 205 [22]): 16.48%; Activity (AGS [23]): 15.37%; IC50 (HL-60 [24]): > 100 µM |
| C=C1C(=O)O[C@@H]2CC(C)=C([C@@H](C)CCCO)[C@H](OC(=O)C(C)CC)[C@H]12 (stereo partly drawn) | 3.93 | 27.21 | 28.48 | 28.6 | 27.05 | 31.3 | 5.36 | 10.53 | 27.1 | 58.7 | 6.4 | 5.33 | 36.24 | 3.68 | 4.24 | 5.86 | 48.1 | 6.41 | 5.16 | 11.38 | Activity (AGS [21]): 17.76%; Activity (COLO 205 [22]): 15.2%; Activity (AGS [23]): 10.89%; IC50 (HL-60 [24]): 47.1 µM |
| C=C1C(=O)O[C@@H]2CC(C)=C([C@@H](C)CCCOC(C)=O)[C@H](OC(C)=O)[C@H]12 | 11.5 | 15.44 | 10.79 | 27.02 | 22.24 | 66.4 | 8.67 | 21.13 | 8.12 | 56.7 | 20.88 | 6.94 | 17.82 | 11.15 | 11.19 | 8.69 | 76.6 | 6.14 | 13.08 | 5.79 | Activity (AGS [21]): 11.29%; Activity (COLO 205 [22]): 26.95%; Activity (AGS [23]): 7.49%; IC50 (HL-60 [24]): 35.3 µM |
| C=C1C(=O)O[C@H]2/C=C(\C)CC/C=C(\C)C[C@H](OC(C)=O)[C@@H]12 [ACETYL NEOBRITANNILACTONE B] | 69.7 | 96.92 | 13.64 | 97.74 | 98.05 | 5.4 | 39.71 | 95.17 | 43.11 | 14.7 | 82.47 | 15.47 | 98.66 | 47.56 | 20.38 | 34.72 | 57 | 22.93 | 81.43 | 7.87 | Activity (AGS [21]): 9.89%; Activity (COLO 205 [22]): 76.87%; Activity (AGS [23]): 6.16%; IC50 (HL-60 [24]): 16.2 µM |
| C=C1C(=O)O[C@@H]2CC(C)=C([C@@H](C)CCCO)[C@H](O)[C@H]12 [BRITANNILACTONE] | 6.49 | 15.54 | 8.97 | 8.01 | 12.83 | > 100 | 5.64 | 5.24 | 10.37 | > 100 | 7.55 | 11.9 | 28.31 | 6.16 | 5.75 | 12.28 | > 100 | 7.22 | 6.59 | 10.37 | Activity (AGS [21]): 10.16%; Activity (COLO 205 [22]): 12.79%; Activity (AGS [23]): 7.93%; IC50 (HL-60 [24]): > 100 µM |
| CC(=O)OCCC[C@H](C)C1=C[C@@H]2[C@H](C)C(=O)O[C@@H]2C[C@@]1(C)O [NEOBRITANNILACTONE A] | 5.17 | 5.44 | 9.41 | 6.63 | 16.31 | > 100 | 6.31 | 6.19 | 9.81 | 97.9 | 7.73 | 4.08 | 25.5 | 4.24 | 3.94 | 6.51 | > 100 | 6.68 | 4.09 | 9.83 | Activity (AGS [21]): 10.57%; Activity (COLO 205 [22]): 4.28%; Activity (AGS [23]): 9.23%; IC50 (HL-60 [24]): 85.8 µM |
| C=C1C(=O)O[C@H]2/C=C(\C)CC/C=C(\C)C[C@H](O)[C@@H]12 [NEOBRITANNILACTONE B] | 66.54 | 89.11 | 15.95 | 96.94 | 98.29 | 21.4 | 21.93 | 77.57 | 19.22 | 14.3 | 87.02 | 10.73 | 96.81 | 24.46 | 13.58 | 14.12 | 56.1 | 9.82 | 82.27 | 8.66 | Activity (AGS [21]): 11.78%; Activity (COLO 205 [22]): 41.62%; Activity (AGS [23]): 9.55%; IC50 (HL-60 [24]): 27.4 µM |

— ChEMBL document CHEMBL1157304, “Sesquiterpene lactones from Inula britannica and their cytotoxic and apoptotic effects on human cancer cell lines” (J Nat Prod, 2006)
